Results: ChEMBL document CHEMBL4043178, “Synthesis and evaluation of analogs of 5'-(((Z)-4-amino-2-butenyl)methylamino)-5'-deoxyadenosine (MDL 73811, or AbeAdo) - An inhibitor of S-adenosylmethionine decarboxylase with antitrypanosomal activity” (Bioorg Med Chem, 2017)

Columns and labels:
Trypanosoma brucei [1] = experiment: Antitrypanosomal activity against Trypanosoma brucei Lister 427 bloodstream forms assessed as inhibition of parasite growth at 25 uM incubated for 48 hrs by ATP-bioluminescence cell viability assay; format: functional; settings: Lister 427, 48 h, read-out: GI
Procedure, shortened: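 Bloodstream-form Lister 427 cells grown in HMI-19, seeded at 3000 cells/mL; compound added as 100-fold intermediate dilution, final DMSO 0.1%. After 48 h culture, viability read by CellTiter-Glo ATP-bioluminescence. Tested 0.0038–25 µM in 3-fold steps, triplicate; no-cell and DMSO-only controls (0% and 100% viability) per plate; value is percent inhibition at 25 µM.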

[2] = (§1) Half life in human pooled liver microsomes at 1 uM in presence of NADPH by LC/MS/MS method; format: ADME, microsome; settings: pooled liver microsomes
[3] = (§2) Half life in mouse pooled liver microsomes at 1 uM in presence of NADPH by LC/MS/MS method; format: ADME, microsome; settings: pooled liver microsomes
[4] = Inhibition of Trypanosoma brucei AdoMetDC pre-incubated for 30 mins before AdoMet substrate addition by RapidFire-mass spectrometry
Trypanosoma brucei [5] = experiment: Antitrypanosomal activity against Trypanosoma brucei Lister 427 bloodstream forms assessed as inhibition of parasite growth incubated for 48 hrs by ATP-bioluminescence cell viability assay; format: functional; settings: Lister 427, 48 h
[6] = Inhibition of Trypanosoma brucei AdoMetDC without pre-incubation for 30 mins before AdoMet substrate addition by RapidFire-mass spectrometry
Liver [7] = experiment: as §1; format: ADME, microsome; settings: microsomes, 1 µM
Liver [8] = experiment: as §2; format: ADME, microsome; settings: microsomes, 1 µM
Trypanosoma brucei [9] = experiment: Inhibition of Trypanosoma brucei AdoMetDC at 50 uM pre-incubated for 30 mins before AdoMet substrate addition by RapidFire-mass spectrometry
Procedure, shortened: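 Purified T. brucei AdoMetDC/prozyme complex, 50 nM in the enzyme solution, pre-incubated 30 min with compound in DMSO before adding the substrate solution (80 µM AdoMet); Hepes pH 7.7, NaCl, 5 mM putrescine. Reaction 20 min, quenched with 1 M HCl; substrate and product quantified by RapidFire-MS.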

MDCK-MDR1 = experiment: Apparent permeability in MDCK2-MDR1 cells at 3 uM incubated for 1 hr in absence of P-glycoprotein inhibitor GF120918 by LC/MS/MS method; format: ADME, cell-based, Canis lupus familiaris; settings: dog, mdck-mdr1, 1 h
Trypanosoma brucei [10] = experiment: Inhibition of Trypanosoma brucei AdoMetDC at 50 uM without pre-incubation for 30 mins before AdoMet substrate addition by RapidFire-mass spectrometry
Procedure, shortened: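 Inhibition without pre-incubation: substrate solution (80 µM AdoMet) added to compound before the enzyme solution (50 nM purified T. brucei AdoMetDC/prozyme); buffer Hepes pH 7.7 with 5 mM putrescine. Reaction ran 20 min, stopped with 1 M HCl, then analysed by RapidFire-MS.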

[11] = tested on: Trypanosoma brucei brucei; experiment: Antitrypanosomal activity against Trypanosoma brucei brucei; format: functional
[12] = Inhibition of His-tagged Trypanosoma brucei AdoMetDC expressed in Escherichia coli pre-incubated for 30 mins before AdoMet substrate addition

SMILES	half-life at 1 µM [2] [min]	half-life at 1 µM [3] [min]	EC50 (Trypanosoma brucei [5]) [µM]	t1/2 (Liver [7]) [h]	t1/2 (Liver [8]) [h]	inhibition (Trypanosoma brucei [9]) [%]	Papp (MDCK-MDR1) [×10⁻⁶ cm/s]	inhibition (Trypanosoma brucei [10]) [%]	EC50 [11] [µM]	IC50 [12] [µM]	inhibition of growth at 25 µM (Trypanosoma brucei [1]) [%]	IC50 [4] [µM]	IC50 [6] [µM]
CC(=O)Oc1cc(C)cc(C)c1C(C)(C)CC(=O)NC/C=C\CN(C)C[C@H]1O[C@@H](n2cnc3c(N)ncnc32)[C@@H]2OC(C)(C)O[C@@H]21	≤ 2.5	≤ 2.5									44	> 50	
Cc1nc2c(N)ncnc2n1[C@@H]1O[C@H](CN(C/C=C\CN)C2CC2)[C@H]2OC(C)(C)O[C@H]21			> 3	> 1.5	> 1.5							> 50	> 50
NC/C=C\CN(CCF)C[C@H]1O[C@@H](n2cnc3c(N)ncnc32)[C@H](O)[C@@H]1O			> 25	> 1.5	> 1.5	36							> 50
Cc1nc2c(N)ncnc2n1[C@@H]1O[C@H](CN(C)C/C=C\CNC(=O)OC(C)(C)C)[C@H]2OC(C)(C)O[C@H]21			> 25	< 0.0417	< 0.0417		5.1					> 50	> 50
CC(C)Nc1ncnc2c1ncn2[C@@H]1O[C@H](CN(C)C/C=C\CN)[C@@H](O)[C@H]1O			2.5	> 1.5	> 1.5							0.11	7.1
Cc1nc2c(N)ncnc2n1[C@@H]1O[C@H](CN(C/C=C\CN)C2CC2)[C@@H](O)[C@H]1O			> 3	> 1.5	> 1.5							> 50	> 50
CN(C/C=C\CN)C[C@H]1O[C@@H](n2cnc3cncnc32)[C@@H]2OC(C)(C)O[C@@H]21			> 25	> 1.5	0.983							> 50	> 50
CC(=O)NC/C=C\CN(C)C[C@H]1O[C@@H](n2cnc3c(N)ncnc32)[C@H](O)[C@@H]1O			> 25	> 1.5	> 1.5							18	13
CN(C/C=C\CN)C[C@H]1O[C@@H](n2cnc3c(N)ncnc32)[C@H](O)[C@@H]1O			0.01	> 1.5	> 1.5				0.01	0.041		0.041	2.4
CN(C/C=C\CN)C[C@H]1O[C@@H](n2cnc3c(N(C)C)ncnc32)[C@H](O)[C@@H]1O			10	> 1.5	> 1.5			37				0.81	
CCCCCCCCC(=O)Nc1ncnc2c1ncn2[C@@H]1O[C@H](CN(C)C/C=C\CN)[C@H]2OC(C)(C)O[C@H]21			0.16	0.162	0.1		1					0.85	48
Cc1nc2c(N)ncnc2n1[C@@H]1O[C@H](CN(C)C/C=C\CN)[C@@H](O)[C@H]1O			0.0018	> 1.5	> 1.5				0.0018	0.021		0.021	0.23
CN(C/C=C\CN)C[C@H]1O[C@@H](n2cnc3c(N)ncnc32)[C@@H]2OC(C)(C)O[C@@H]21			0.42	> 1.5	> 1.5			22				3	
CC(=O)NC/C=C\CN(C)C[C@H]1O[C@@H](n2cnc3c(N)ncnc32)[C@H](OC(C)=O)[C@@H]1OC(C)=O			> 25	> 1.5	0.11							> 50	> 50
CC1(C)O[C@@H]2[C@H](O1)[C@@H](CN(C/C=C\CN)CCF)O[C@H]2n1cnc2c(N)ncnc21			> 25	> 1.5	> 1.5							> 50	> 50
Cc1nc2c(N)ncnc2n1[C@@H]1O[C@H](CN(C/C=C\CNC(=O)OC(C)(C)C)C2CC2)[C@H]2OC(C)(C)O[C@H]21			3	< 0.0417	< 0.0417		31.2					42	> 50
CNc1ncnc2c1ncn2[C@@H]1O[C@H](CN(C)C/C=C\CN)[C@@H](O)[C@H]1O			0.37	> 1.5	> 1.5							0.17	14
CCOc1ncnc2c1ncn2[C@@H]1O[C@H](CN(C)C/C=C\CN)[C@@H](O)[C@H]1O			0.36	> 1.5	> 1.5			33				0.6	

More lines, main results first:

half-life at 1 µM [2] [min]	half-life at 1 µM [3] [min]	EC50 (Trypanosoma brucei [5]) [µM]	t1/2 (Liver [7]) [h]	t1/2 (Liver [8]) [h]	inhibition (Trypanosoma brucei [9]) [%]	Papp (MDCK-MDR1) [×10⁻⁶ cm/s]	inhibition (Trypanosoma brucei [10]) [%]	EC50 [11] [µM]	IC50 [12] [µM]	SMILES	inhibition of growth at 25 µM (Trypanosoma brucei [1]) [%]	IC50 [4] [µM]	IC50 [6] [µM]
		> 25	1.25	0.0767						CCC(=O)NC/C=C\CN(C)C[C@H]1O[C@@H](n2cnc3c(N)ncnc32)[C@H](OC(C)=O)[C@@H]1OC(C)=O		> 50	> 50
		> 25	> 1.5	> 1.5						Cc1nc2c(N)ncnc2n1[C@@H]1O[C@H](CN(C/C=C\CN)CCO)[C@H]2OC(C)(C)O[C@H]21		> 50	> 50
		> 25	> 1.5	> 1.5						CCCC(=O)NC/C=C\CN(C)C[C@H]1O[C@@H](n2cnc3c(N)ncnc32)[C@H](O)[C@@H]1O		> 50	> 50
		> 25	> 1.5	> 1.5						CCC(=O)NC/C=C\CN(C)C[C@H]1O[C@@H](n2cnc3c(N)ncnc32)[C@H](O)[C@@H]1O		25	19
			> 1.5	> 1.5						Cc1nc2c(N)ncnc2n1[C@@H]1O[C@H](CN(C)C/C=C\CNC(=O)OC(C)C)[C@@H](O)[C@H]1O	35	> 50	> 50
			> 1.5	> 1.5						CNc1ncnc2c1ncn2[C@@H]1O[C@H](CN(C)C/C=C\CN)[C@H]2OC(C)(C)O[C@H]21	37	12	> 50
		2.6	0.4	0.217	39		17			Cc1nc2c(N)ncnc2n1[C@@H]1O[C@H](CN(C)C/C=C\CNC(=O)OCc2ccccc2)[C@@H](O)[C@H]1O			
		> 25	0.85	0.05						CCCC(=O)NC/C=C\CN(C)C[C@H]1O[C@@H](n2cnc3c(N)ncnc32)[C@H](OC(C)=O)[C@@H]1OC(C)=O		> 50	> 50
			> 1.5	> 1.5	40		40			CCOC(=O)NC/C=C\CN(C)C[C@H]1O[C@@H](n2c(C)nc3c(N)ncnc32)[C@H](O)[C@@H]1O			
